Results reported in paper PMC9653025 (Drug Design, Development and Therapy, 2022).
Read-outs that look alike come from different tables or passages of the source.

Legend:
COX-1/COX-2 = conditions: cited from earlier work
[1] = healthy subjects, single oral dose 30, 60, 90 and 200mg imrecoxib; cited from earlier work
[2] = assay type: in vivo, healthy Chinese subjects; conditions: single oral 100 mg imrecoxib, plasma
Summary of the method: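 Open-label parallel Phase I study in healthy Chinese adults aged 18–85 y, BMI 19–28 kg/m2, 1:1 sex. Single 100 mg tablet of test compound taken orally with 240 mL water after a 4 h fast. EDTA blood drawn predose and 0.5–72 h after dosing; plasma stored at −70°C. Parent compound plus hydroxyl and carboxyl metabolites measured by LC-MS/MS (C18, MRM, acetonitrile precipitation, internal standard). Non-compartmental analysis; group geometric mean ratios with 90% CI.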

Safety and tolerability = assay type: in vivo, healthy Chinese subjects
Summary of the method: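 Single 100 mg oral tablet given after fasting; subjects kept in a supervised Phase I ward until 72 h post-dose. Tolerability tracked through adverse-event monitoring, physical examinations, haematology, blood biochemistry, urinalysis and 12-lead ECG; clinical laboratory tests run in a CAP-accredited hospital laboratory. Elderly and non-elderly groups assessed in parallel.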

[3] = Elderly Group (N=9), single oral 100 mg imrecoxib
[4] = Elderly Group (N=9), single oral 100 mg imrecoxib, subjects (%)
[5] = Non-Elderly Group (N=10), single oral 100 mg imrecoxib
[6] = Non-Elderly Group (N=10), single oral 100 mg imrecoxib, subjects (%)

Structure (SMILES): CS(=O)(=O)c1ccc(C2=C(c3ccccc3)C(=O)OC2)cc1 [rofecoxib]
- IC50COX-1/IC50COX-2 value (COX-1/COX-2): above 213

Structure (SMILES): CCCN1CC(c2ccc(S(C)(=O)=O)cc2)=C(c2ccc(C)cc2)C1=O [M0, imrecoxib]
- Dose dependence of pharmacokinetics [1]: linear dynamic characteristics
- Tmax [1]: about 2 hours
- Geometric Mean AUC0-∞ ([2]; Group A (N=10), non-elderly): 148 h*ng/m
- Geometric Mean AUC0-∞ ([2]; Group B (N=9), elderly): 193 h*ng/m
- Geometric Mean Ratio B/A of AUC0-t ([2]; elderly (B) / non-elderly (A)): 134%
- Geometric Mean Ratio B/A of AUC0-∞ ([2]; elderly (B) / non-elderly (A)): 130%
- Geometric Mean Ratio B/A of Cmax ([2]; elderly (B) / non-elderly (A)): 139%
- IC50COX-1/IC50COX-2 value (COX-1/COX-2): 6.39
- IC50COX-1/IC50COX-2 value relative to celecoxib (COX-1/COX-2): 77%
- All adverse events, Severity Grade I (Safety and tolerability; [3]): 2
- Aspartate transaminase increased, Severity Grade I (Safety and tolerability; [3]): 1
- Aspartate transaminase increased, Severity Grade II (Safety and tolerability; [3]): 0
- Aspartate transaminase increased, Severity Grade III (Safety and tolerability; [3]): 0
- Blood bilirubin increased, Severity Grade I (Safety and tolerability; [3]): 1
- Blood bilirubin increased, Severity Grade II (Safety and tolerability; [3]): 0
- Blood bilirubin increased, Severity Grade III (Safety and tolerability; [3]): 0
- Blood glucose increased, Severity Grade I (Safety and tolerability; [3]): 0
- Blood glucose increased, Severity Grade II (Safety and tolerability; [3]): 0
- Blood glucose increased, Severity Grade III (Safety and tolerability; [3]): 0
- White blood cell increased, Severity Grade I (Safety and tolerability; [3]): 0
- White blood cell increased, Severity Grade II (Safety and tolerability; [3]): 0
- White blood cell increased, Severity Grade III (Safety and tolerability; [3]): 0
- Acute upper respiratory infection, Incidence (%) (Safety and tolerability; [4]): 0(0.0%)
- All adverse events, Incidence (%) (Safety and tolerability; [4]): 2(22.2%)
- Aspartate transaminase increased, Incidence (%) (Safety and tolerability; [4]): 1(11.1%)
- Blood bilirubin increased, Incidence (%) (Safety and tolerability; [4]): 1(11.1%)
- Blood glucose increased, Incidence (%) (Safety and tolerability; [4]): 0(0.0%)
- Fibrinogen decreased, Incidence (%) (Safety and tolerability; [4]): 0(0.0%)
- White blood cell increased, Incidence (%) (Safety and tolerability; [4]): 0(0.0%)
- All adverse events, Severity Grade I (Safety and tolerability; [5]): 2
- Aspartate transaminase increased, Severity Grade I (Safety and tolerability; [5]): 0
- Aspartate transaminase increased, Severity Grade II (Safety and tolerability; [5]): 0
- Aspartate transaminase increased, Severity Grade III (Safety and tolerability; [5]): 0
- Blood bilirubin increased, Severity Grade I (Safety and tolerability; [5]): 0
- Blood bilirubin increased, Severity Grade II (Safety and tolerability; [5]): 0
- Blood bilirubin increased, Severity Grade III (Safety and tolerability; [5]): 0
- Blood glucose increased, Severity Grade I (Safety and tolerability; [5]): 1
- Blood glucose increased, Severity Grade II (Safety and tolerability; [5]): 0
- Blood glucose increased, Severity Grade III (Safety and tolerability; [5]): 0
- Fibrinogen decreased, Severity Grade I (Safety and tolerability; [5]): 1
- White blood cell increased, Severity Grade I (Safety and tolerability; [5]): 1
- White blood cell increased, Severity Grade II (Safety and tolerability; [5]): 0
- White blood cell increased, Severity Grade III (Safety and tolerability; [5]): 0
- Aspartate transaminase increased, Incidence (%) (Safety and tolerability; [6]): 0(0.0%)
- Blood bilirubin increased, Incidence (%) (Safety and tolerability; [6]): 0(0.0%)
- Severity of all the AEs (Safety and tolerability; both groups, recovered without any medical intervention): mild
- Gastrointestinal, cardiovascular or renal side effects observed (Safety and tolerability; both groups, single oral 100 mg imrecoxib): No concomitant gastrointestinal, cardiovascular or renal side effects
- AEs considered to be ADRs (Safety and tolerability; elderly group): Increased aspartate transaminase and blood bilirubin
- Tolerability (Safety and tolerability; non-elderly and elderly healthy subjects, oral): well tolerated
- AEs regarded as adverse drug reaction (ADR) (Safety and tolerability; non-elderly group): increased blood glucose
